Compound activity: PubChem BioAssay, several laboratories
In the library only some 1.8% were active in any assay of this set; here they are far more common.
Autophagy HCS – modulators of autophagy; MEF GFP-LC3 puncta imaging; test concentration mostly 10 µM; calls only at 10 µM (by protocol); actives 0.98% (n = 190,000);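 active = percentage of spot-positive cells more than 3 SD above its plate mean, without a fluorescence outlier flag or 80% toxicity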;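 note: spot-positive cell cutoff set from DMSO-treated cells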
MDM2 E3 inh – inhibitors of human Mdm2 E3 ubiquitin ligase; actives 0.11% (n = 210,000); cell-based MDM2 ubiquitination luciferase reporter, 2 h; 0 = plate control, 100 = twice control, blank-subtracted; signal enhancement, % at 5 µM; Q00987;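 active = signal enhancement of 30% or more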;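 note: luminescence tracks abundance of the self-degrading MDM2-luciferase fusion protein; higher signal means inhibition of MDM2 E3 ligase activity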
Target sequence (Q00987 whole entry, looked up, the tested form may be a part): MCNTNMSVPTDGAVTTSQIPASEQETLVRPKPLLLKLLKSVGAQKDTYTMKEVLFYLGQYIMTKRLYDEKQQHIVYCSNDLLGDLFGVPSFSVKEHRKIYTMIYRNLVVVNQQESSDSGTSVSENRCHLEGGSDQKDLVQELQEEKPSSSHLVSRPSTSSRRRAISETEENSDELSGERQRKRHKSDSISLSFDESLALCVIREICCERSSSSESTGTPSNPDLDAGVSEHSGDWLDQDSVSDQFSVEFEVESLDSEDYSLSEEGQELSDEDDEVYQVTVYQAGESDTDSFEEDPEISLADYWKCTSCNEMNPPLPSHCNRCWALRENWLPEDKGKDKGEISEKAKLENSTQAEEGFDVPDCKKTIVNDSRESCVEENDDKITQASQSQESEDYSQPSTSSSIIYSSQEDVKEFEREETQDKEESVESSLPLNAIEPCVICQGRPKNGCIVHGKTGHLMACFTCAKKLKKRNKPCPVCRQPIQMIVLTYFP
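system = mammalian cells stably expressing self-ubiquitinating, self-degrading MDM2 E3–luciferase fusion | quantity = 2000 cells per well seeded | incubation = 4 h cell settling then 2 h compound exposure, 37 °C | signal = SteadyLite luminescence, 15 min reagent step | benchmarks = plate control and blank wells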
Dynein transport – blocks dynein driven cargo transport along microtubules | 3617.4 mouse cells, GR-EGFP nuclear translocation imaging; test concentration mostly 20 µM; stimulated with dexamethasone, 1 µM; hits give low values | z-score, hits read low | actives 0.47% (n = 220,000) | AID 1381;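 active = plate z-score of nuclear minus cytoplasmic receptor signal below a set negative limit, without overly bright fluorescence or cell loss, cut at about -3.5 in these data, passing the limit was not always enough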;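 note: z-score of nuclear minus cytoplasmic ring GR-EGFP intensity difference per well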
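Medium: Induction medium lacking tetracycline, stripped serum | Probe or stimulus: 1.0 µM final dexamethasone stimulus | Schedule: 48 h induction, then 1 h compound, then 30 min agonist, 37 °C | Signal: Automated 10x imaging of fixed Hoechst-stained cells | Evaluation: Per-cell GR-EGFP intensity, nucleus versus surrounding cytoplasmic ring, well-averaged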
TNF necrop inh – TNF-alpha cell death inhibition in Jurkat FADD-/- cells; Jurkat FADD-/- TNF necroptosis rescue, ATP luminescence, 24 h; 0 = TNF only, 100 = no-TNF cells; actives 0.068% (n = 220,000); activation (protection from cell death), % at 10 µM;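 active = activation, meaning protection from cell death, of at least 50% relative to plate controls; inactive = activation below 50%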;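 note: necroptosis triggered by 40 ng/mL TNF-alpha added together with compound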
L929 necroptosis – L929 zVAD cell death inhibition; actives 0.38% (n = 220,000); viability rescue, % at 10 µM; L929 zVAD necroptosis rescue, ATP luminescence, 24 h; with zVAD 60 µM;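 active = activation, scaled between plate controls, above about 75%, limit read from the data; inactive = activation under that limit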;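 note: 0% = zVAD with DMSO and 100% = DMSO alone without zVAD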
Active calls of the source: *; i = inactive; · = no result given; + = active, no number.

SMILES	Autophagy HCS	MDM2 E3 inh	Dynein transport	TNF necrop inh	L929 necroptosis
O=C(Nc1ccc([N+](=O)[O-])cc1)c1cc(-c2ccccn2)nc2c(Cl)cccc12	+	-1.9	-0.485	-0.2	0.3
CCC(=O)N(CCC(c1ccco1)C(C)C)Cc1ccccc1 (stereo unspecified)	·	-22.0	-0.208	-0.7	-0.4
COCCOC(=O)c1[nH]c2c(c1C)C(=O)CC(c1cccs1)C2 (stereo unspecified)	+	-2.1	1.46	-8.5	-1.3
Cc1nn(C2CCS(=O)(=O)C2)c(Cl)c1/C=C/C(=O)OCC(=O)c1cc(C)n(-c2ccc(F)cc2)c1C (stereo unspecified)	i	-13.5	1.3	-0.9	-1.1
CCN(CC)CC(=O)Nc1c(C#N)cnn1-c1ccccc1	·	3.5	-1.41	3.7	0.8
COCCCn1c(SCC(=O)NNC(=O)c2cccc(O)c2)nnc1-c1ccncc1	i	-4.8	0.219	1.1	1.6
Cc1ccc([N+](=O)[O-])cc1S(=O)(=O)Nc1ccc(C(=O)N(C)C)cc1	+	-18.0	2.18	0.3	-1.0
O=[N+]([O-])c1ccccc1CNC1CCCc2ccccc21 (stereo unspecified)	i	-5.7	-0.557	0.0	0.4
CCCn1c(SCC(=O)NCc2ccc(Cl)cc2)n[nH]c1=O	i	-3.5	-0.049	1.6	2.0
CCOc1ccc(N=C2NC(=O)S/C2=C\c2ccc(OC)cc2)cc1	+	·	-0.552	1.1	0.5
O=C(CSc1nnc(-c2cccnc2)n1C1CCCCC1)NC1CCCC1	+	-20.1	-0.542	-0.4	-0.6
Cc1ccc(C(=O)O)cc1NC(=O)CCc1ccccc1	+	-6.8	-0.678	0.6	0.7
COC(=O)c1c(NC(=O)CC2Nc3ccccc3NC2=O)sc(C)c1C (stereo unspecified)	+	-23.1	-0.529	-0.4	0.3
C=CCOC(=O)C1=C(C)NC(SCC(=O)Nc2ccc(C)c(Cl)c2)=C(C#N)C1c1ccco1 (stereo unspecified)	+	-13.1	-0.493	0.5	1.6
O=C(Nc1ccc(F)cc1)Nc1ccc(NC(=O)c2ccccc2O)cc1	·	-19.0	-0.474	7.4	73.0
Cc1ccc(NC(=O)CCC2CC(C)(C)OC2=O)cc1 (stereo unspecified)	i	31.2*	-1.06	1.9	9.6
COc1cc(OC)c(OC)cc1/C=N/NC(=S)NCCN1CCOCC1	+	-10.2	-0.317	0.8	1.0
CCCCC(=O)N/N=C/c1ccc(-c2ccc([N+](=O)[O-])cc2)o1	i	-6.6	-0.787	1.0	6.4
N=c1n(CCOc2ccccc2)c2ccccc2n1CCN1CCOCC1	+	-17.7	2.58	-1.2	0.4
CCCn1c(SCC(=O)Nc2cccc(S(=O)(=O)N(C)C)c2)nc2ccccc2c1=O	·	-6.6	0.128	2.7	-0.6
CC1(C)C2CCC1(CS(=O)(=O)N1CCC(C(=O)O)CC1)C(=O)C2 (stereo unspecified)	·	-4.9	1.38	2.8	-0.4
O=C(Nc1cccnc1)c1ccc(-c2cc(Cl)ccc2Cl)o1	i	-26.0	0.356	1.5	51.1
O=C(Nc1nc2ccccc2n1Cc1ccccc1)c1ccc(COc2ccccc2[N+](=O)[O-])o1	+	-4.2	2.81	-2.9	-0.3
COc1ccc2c(c1)N(C)/C(=C1/SC(=NCc3ccccc3)N(c3ccccc3)C1=O)S2	+	-11.8	-0.134	-2.5	0.1
COCCNC(=O)/C(C#N)=C/c1cccc(/C=C(\C#N)C(=O)NCCOC)c1	i	69.8*	-0.835	1.1	-0.2
SMILES	Autophagy HCS	MDM2 E3 inh	Dynein transport	TNF necrop inh	L929 necroptosis
CNc1ccc(/C=C2\COc3ccccc3C2=O)cc1[N+](=O)[O-]	i	-3.1	0.696	-0.6	-0.1
O=C1N/C(=N/O)S/C1=C/c1cccc([N+](=O)[O-])c1	i	-93.3	0.39	1.5	-0.1
O=C(NNc1ncc(C(F)(F)F)cc1Cl)c1c(Cl)cccc1Cl	+	-18.9	3.46	-11.8	-0.5
O=C1c2cccc3c(N4CCCCC4)ccc(c23)C(=O)N1c1ccc(Cl)cn1	+	·	-5.72	-1.3	-0.4
Cc1ccc(C2CC(c3ccc(Cl)cc3)=NNC2=O)cc1 (stereo unspecified)	i	·	-0.345	0.3	0.3
COc1ccccc1NC(=O)CSc1nnc(-c2ccc(NC(C)=O)cc2)n1C	+	-6.9	-0.509	0.8	1.9
COc1ccc2c(C)nc(Nc3nc(C)cc(=O)[nH]3)nc2c1	+	·	-0.114	-9.3	0.6
CC(=O)C1=C(C)NC(SCC(=O)c2ccc(C)cc2)=C(C#N)C1c1ccco1 (stereo unspecified)	+	4.6	-0.805	-5.0	-0.1
CO/N=C/c1ccc(Oc2ccc([N+](=O)[O-])cc2[N+](=O)[O-])c(OC)c1	i	-4.8	-0.152	-4.8	0.1
COCCNc1nc2nonc2nc1N(C)Cc1cccc2cnccc12	i	47.8*	0.911	0.8	0.9
CCn1c(O)c(C=NCc2ccccc2)sc1=S	·	-8.2	-0.355	68.1*	-0.6
CCN(CC)c1ccc(/C=N/NC(=O)c2cccc(S(=O)(=O)Nc3ccccc3OC)c2)c(O)c1	+	-19.0	0.804	-7.9	60.6
COc1ccccc1OCC(O)Cn1c(=N)n(Cc2ccccc2)c2ccccc21 (stereo unspecified)	+	-43.1	0.179	-0.7	-0.4
C=CCC(C(=O)OC)(C(=O)OC)c1ccccc1[N+](=O)[O-]	i	-9.8	-0.605	-0.6	-0.3
CN(C1CC(C)(C)NC(C)(C)C1)S(=O)(=O)CC12CCC(CC1=O)C2(C)C (stereo unspecified)	·	3.2	-0.59	1.5	0.4
O=C(NCCc1ccccn1)C(F)(F)C(F)(F)C(F)(F)C(F)(F)C(F)(F)C(F)F	i	-1.4	-0.545	1.3	0.7
CCOCCCNC(=O)CSc1nc2nc(C)c(Cc3ccccc3)c(C)n2n1	i	-6.2	0.759	2.0	-0.4
CCCCC(=O)Nc1ccc(C(=O)N(CC)c2ccccc2C)cc1	i	-11.3	1.3	-0.1	3.8
Cc1ccc(OCc2cn3cccnc3n2)cc1	i	-12.6	0.285	0.4	-0.5
O=S(=O)(NC1CCCCC1)c1ccc(N2CCOCC2)nc1	·	-10.4	-0.475	-2.5	1.2
Cc1ccc(C)c(NC(=S)N/N=C/C(C)c2ccccc2)c1 (stereo unspecified)	i	-8.7	-0.34	-0.6	0.5
CC(C)OCCCNC(=S)NNC(=O)c1ccc(Cl)c(Cl)c1	i	-5.9	-0.76	0.0	0.6
CC(=O)Nc1cccc(C(=O)/C=C/c2ccc(/C=C/C(=O)c3cccc(NC(C)=O)c3)cc2)c1	i	6.3	-2.07	-5.5	7.4
